The list is not random: actives were taken first. Their share in the collection is about 3.7%.
KCNQ1 inh = inhibitors of human KCNQ1 potassium channel | CHO-K1 KCNQ1, FluxOR thallium flux fluorescence; stronger effect = higher value | B-score at 10 µM | 310,000 compounds, 1.3% hits | AID 2642;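 active = compounds whose thallium flux B-score, printed positive for inhibition, exceeds three library SD while starting fluorescence stays within three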;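 note: channel opened by potassium depolarization with thallium stimulus after 20 min compound exposure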
KCNK9 inh = blocks the human KCNK9 two-pore domain potassium channel. HEK293 KCNK9, FluxOR thallium flux fluorescence; stronger effect = lower value. 310,000 compounds, 1.2% hits. Q9NPC2. B-score at 10 µM;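 active = ratio B-score over 3 SD below the library mean, with starting fluorescence within 5 SD of its mean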;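 note: negative B-score means less thallium flux so channel inhibition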
Target sequence (Q9NPC2 whole entry, looked up, the tested form may be a part): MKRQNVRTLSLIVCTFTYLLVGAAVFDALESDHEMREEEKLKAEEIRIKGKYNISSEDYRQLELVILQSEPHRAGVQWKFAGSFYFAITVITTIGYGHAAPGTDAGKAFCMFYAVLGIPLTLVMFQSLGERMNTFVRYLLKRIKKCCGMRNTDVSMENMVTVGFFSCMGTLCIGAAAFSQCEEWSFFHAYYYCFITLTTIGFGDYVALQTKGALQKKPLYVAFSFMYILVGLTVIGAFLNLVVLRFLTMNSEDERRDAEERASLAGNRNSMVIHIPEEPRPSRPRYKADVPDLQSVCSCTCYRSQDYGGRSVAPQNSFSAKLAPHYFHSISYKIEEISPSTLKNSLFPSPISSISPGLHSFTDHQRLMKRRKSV
hERG rescue = shields human hERG channel from block by proarrhythmic agents; activation (rescue from dofetilide block), less the hit threshold, % at 10 µM; 310,000 compounds, 0.51% hits; CHO-hERG, FluxOR thallium flux, dofetilide IC70 present; Q12809;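 active = activation above the mean of controls blocked by dofetilide plus 5 SD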;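 note: thallium influx through hERG after potassium depolarization seen as dye fluorescence rise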
Kir21 block = inhibitors of mouse Kir2.1 inward-rectifier potassium channel; HEK293-Kir2.1, FluxOR thallium flux fluorescence; stronger effect = lower value; 310,000 compounds, 0.85% hits; P35561; B-score at 10 µM; AID 1672;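 active = fluorescence ratio B-score at or below minus 3 SD of library scores, with starting-brightness B-score within 2 SD, cut at about -4.2 in these data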;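 note: channel flux triggered by added potassium and thallium sulfate stimulus; B-score of peak minus minimum fluorescence over baseline after thallium stimulus; more negative B-score means stronger Kir2.1 block with less thallium influx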
KCNQ1 act = potentiators or activators of human KCNQ1 potassium channel | P51787 | CHO-K1 KCNQ1, thallium flux FluxOR fluorescence; stronger effect = higher value | B-score at 10 µM | 310,000 compounds, 0.35% hits;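 active = fluorescence ratio B-score, a plate-corrected score, at least three library SD, with initial intensity B-score within 5 SD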
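Test system: CHO-K1 cells stably expressing KCNQ1 / Medium: assay buffer / Also added: depolarizing K+/Tl+ stimulus, K2SO4 and Tl2SO4 each 12.5 mM in 5x stock / Incubation: 90 min dye loading and 20 min compound exposure, both at room temperature / Signal: thallium influx via FluxOR fluorescence, kinetic imaging / Evaluation: B score of baseline-normalized fluorescence ratio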
KCNK3 block = human KCNK3 channel inhibition, primary screen | CHO-KCNK3 thallium flux, FluxOR fluorescence; stronger effect = lower value | B-score at 10 µM | 340,000 compounds, 0.84% hits | AID 602410;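 active = B-score under library mean minus 4 SD, starting fluorescence ratio at most library mean plus 5 SD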;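 note: more negative B-score means stronger inhibition of thallium flux through KCNK3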
KCNK9 block conf = confirmation of human KCNK9 potassium channel inhibitors | inhibition, % at 10 µM | HEK293 KCNK9 cells, FluxOR thallium flux fluorescence | 4,900 compounds, 43% hits | shares compounds with KCNK9 inh;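 active = thallium signal inhibited by more than 5 SD of the compound-free buffer control wells, on both duplicate plates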
Kir2-1 spec = mouse Kir2.1 off-target activity of KCNK9 modulators | Kir2.1 cells, FluxOR thallium flux fluorescence | shares compounds with KCNK9 inh | 4,900 compounds, 4% hits | AID 492993 | inhibition, % at 10 µM;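 active = thallium signal drop more than 5 SD beyond the mean of the no-compound control wells, seen in both duplicate plates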;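 note: signal is fluorescence rise after thallium addition divided by baseline fluorescence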
HEK293 Tl ctr = second counter-screen for KCNK9 modulators: effect in non-induced cells | shares compounds with KCNK9 inh | non-induced KCNK9-HEK293, FluxOR thallium flux | inhibition, % at 10 µM | 4,900 compounds, 40% hits;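 active = thallium signal drop beyond 5 SD of the untreated control mean, on both duplicate plates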
Hits are given with their value; – = inactive; · = not tested or not shown.

SMILES	KCNQ1 inh	KCNK9 inh	hERG rescue	Kir21 block	KCNQ1 act	KCNK3 block	KCNK9 block conf	Kir2-1 spec	HEK293 Tl ctr
Cc1cccc(-c2noc(CN(C(=O)C34CC5CC(CC(C5)C3)C4)C(C)C)n2)c1	–	–	–	–	–	–	–	–	–
CCOC(=O)Cc1csc(NC(=S)NC(=O)c2ccccc2)n1	–	–	–	–	–	–	·	·	·
COc1ccc(N2CCN(c3nc(-c4cccs4)nc4ccccc34)CC2)cc1	–	-14	–	–	–	–	31%	–	28%
O=C(c1ccc(Cl)c(S(=O)(=O)N2CCCCCC2)c1)N1CCN(c2ccccn2)CC1	–	–	–	–	–	–	–	–	–
C/C(=N\NC(=O)C1CC1)c1ccc(C)cc1C	–	–	–	–	–	–	·	·	·
COCCN(Cc1cc2cc(C)cc(C)c2nc1Cl)C(=O)Nc1ccccc1	–	–	–	–	–	–	·	·	·
O=S(=O)(c1cccc2nsnc12)N1CCN(C/C=C\c2ccccc2)CC1	–	–	–	–	–	–	–	–	–
COc1cccc(CN2CCN(Cc3cccc(Br)c3)CC2)c1OC	–	–	–	–	–	–	–	–	–
C[C@H](NC(=O)C1CCN(S(=O)(=O)c2ccccc2)CC1)C(=O)NCc1ccco1	–	–	–	–	–	–	·	·	·
CC1CCC(NC(=O)c2cc(C3CC3)nn2-c2ccccc2)CC1 (stereo not given)	·	·	·	·	·	–	·	·	·
O=C(Nc1cccc(Cl)c1)N(Cc1nc2ccccc2c(=O)[nH]1)Cc1cccs1	–	–	–	–	–	–	·	·	·
COc1ccc(CC(=O)NCC(C)(C)N2CCOCC2)cc1	–	–	–	–	–	–	·	·	·
CCN(CC)c1ccc(/C=C/C(=O)C2C(=O)C=C(C)OC2=O)cc1 (stereo not given)	–	-9.5	–	–	–	–	86%	101%	85%
N#CC(c1ccc(Cl)cc1)N1CCOCC1 (stereo not given)	–	–	–	–	–	–	·	·	·
CCc1ccc(NC(=S)Nc2cc(C(=O)O)ccc2N2CC3CC(C2)c2cccc(=O)n2C3)cc1 (stereo not given)	–	–	–	–	–	–	·	·	·
CCOCCCNS(=O)(=O)c1ccc(NC(=O)Cc2c(F)cccc2Cl)cc1	–	–	–	–	–	–	·	·	·
Cc1c(CCO)sc[n+]1CC(=O)OCCC12CC3CC(CC(C3)C1)C2	–	–	–	–	–	–	·	·	·
C/C(=N\NC(=O)CNC(=O)c1ccccc1F)c1ccco1	–	–	–	–	–	–	·	·	·
COCCn1c(SCC(=O)c2ccccc2)nc2ccccc2c1=O	–	–	–	–	–	–	·	·	·
O=[N+]([O-])c1ccccc1-c1ccc(C(=S)N2CCN(c3ccccc3)CC2)o1	–	–	–	–	–	–	–	–	–
COc1ccc(-n2ncc3c2CC(C)(C)CC3NC(=O)c2cnc(C)cn2)cc1 (stereo not given)	–	–	–	–	–	–	·	·	·
Cc1ccc(NS(=O)(=O)c2cc(C(=O)N3CCc4ccccc4C3)ccc2Cl)cc1	–	-12	–	–	–	–	–	–	26%
CCN(C(=O)/C=C/c1ccccc1)C1CCCCC1	–	–	–	–	–	–	–	–	–
NS(=O)(=O)c1ccc(CCNC(=O)CNC(=O)Cc2cccc3ccccc23)cc1	–	–	–	–	–	–	·	·	·
Cc1cc(S(=O)(=O)N2CCCCCC2)c(Cl)cc1Cl	–	–	–	–	–	–	–	–	–
SMILES	KCNQ1 inh	KCNK9 inh	hERG rescue	Kir21 block	KCNQ1 act	KCNK3 block	KCNK9 block conf	Kir2-1 spec	HEK293 Tl ctr
CCCCCCCc1ccc(-c2ccc(O)cc2)nc1	–	–	–	–	–	–	–	–	–
Cc1[nH]n(-c2ccccc2)c(=O)c1C(c1cccc([N+](=O)[O-])c1)c1c(C)[nH]n(-c2ccccc2)c1=O	–	–	–	–	–	–	·	·	·
O=C(CCC(=O)c1ccc(Oc2ccccc2)cc1)Nc1cccc(Cl)c1Cl	–	–	–	–	–	–	–	–	26%
CCCCN1CC(=O)N2[C@H]3c4ccccc4OC[C@@H]3[C@H](C(=O)OCC)[C@]2(C)C1=O	·	·	·	·	·	–	·	·	·
COc1ccc(C)cc1N(C(=O)c1ccccc1F)c1nc2ccccc2s1	–	-9.7	–	–	–	–	46%	–	36%
CCOC(=O)C(NC(=O)c1ccccc1Cl)(Nc1ccc(C(F)(F)F)cc1)C(F)(F)F (stereo not given)	–	-12	–	–	–	–	66%	–	42%
CC(NC(=O)/C(C#N)=C/c1ccc(C(=O)O)cc1)c1ccccc1 (stereo not given)	–	–	–	–	–	–	–	–	–
CCN(CC)S(=O)(=O)c1ccc(S(=O)(=O)N2CCCC(C(=O)NC3CC3)C2)cc1 (stereo not given)	–	–	–	–	–	–	·	·	·
Cc1ccc(S(=O)(=O)N(C)C)cc1-n1c(SCC(=O)N(C)C)nc2ccccc2c1=O	–	–	–	–	–	–	·	·	·
O=C1CCC(/C=C/c2ccccc2)=NN1Cc1ccc(Cl)c(Cl)c1	–	–	–	–	–	–	–	–	–
O=C(CC(=O)c1ccccc1O)c1ccc(F)cc1	–	–	–	–	–	–	·	·	·
NS(=O)(=O)c1ccc(CNC(=O)C(c2ccccc2)c2ccccc2)cc1	–	–	–	–	–	–	·	·	·
CC[C@]12c3[nH]c4cc(-c5ccco5)ccc4c3CCN1C(=O)[C@@H](CC(=O)NCCN1CCOCC1)C[C@@H]2C(=O)N1CCN(C(=O)C2CC2)CC1	·	·	·	·	·	–	·	·	·
CCn1c(COc2ccc(=O)n(-c3ccccc3)n2)nnc1SC	–	–	–	–	–	–	·	·	·
COc1ccc(-n2cc(CNCc3cnc4ccccn34)c(-c3cccc(F)c3)n2)cc1	–	–	–	–	–	–	·	·	·
COc1ccc(Cl)cc1NC(=O)CSc1nc(N2CCCCC2)nc(N2CCCCC2)n1	–	-11	–	–	–	–	36%	–	26%
O=C(O)c1ccccc1NS(=O)(=O)c1cccc(C(F)(F)F)c1	–	–	–	–	–	–	·	·	·
CCCC(C)c1nnc(NC(=O)CCS(=O)(=O)c2ccccc2)s1 (stereo not given)	–	–	–	–	–	–	–	–	–
CCn1nc(C(=O)N[C@@H](CCSC)c2nc3ccccc3[nH]2)c2ccccc2c1=O	–	–	–	–	–	–	·	·	·
COc1cccc(CN2CCN(Cc3cccc(Oc4ccccc4)c3)CC2)c1OC	–	–	–	–	–	–	–	–	–
CC(=O)Nc1ccc(S(=O)(=O)NCCCN2CCN(Cc3ccccc3)CC2)cc1Cl	–	–	–	–	–	–	·	·	·
